According to ChEMBL document CHEMBL3612047, “Synthesis, antiproliferative activity and possible mechanism of action of novel 2-acetamidobenzamides bearing the 2-phenoxy functionality” (Bioorg Med Chem, 2015):
Active and inactive are the calls of the source. The calls are words filed in the database; no cut-off is given here.

What was measured:
TK-10 = experiment: Growth inhibition of human TK10 cells by NCI standard protocol based method; format: functional
How it was run: (§1)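 NCI 60-cell-line screen, standard NCI protocol. Single high dose of 10⁻⁵ M first, then a 5-dose assay across the full panel. Reported as GI₅₀, TGI and LC₅₀, the molar concentrations giving 50% net growth inhibition, total growth inhibition and 50% net cell death. Where an effect was not reached, the highest tested concentration was used.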

U-251 = experiment: Growth inhibition of human U251 cells by NCI standard protocol based method; format: functional; how it was run: as §1
HCT-15 = experiment: Growth inhibition of human HCT15 cells by NCI standard protocol based method; format: functional
How it was run: (§2)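 NCI full 60-cell-line panel, 5-dose assay to the NCI standard protocol. GI₅₀ is the molar concentration inhibiting 50% net cell growth. Mean graph midpoint is averaged over all lines; where the effect is not reached, the highest tested concentration is used.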

HL-60(TB) = experiment: Growth inhibition of human HL-60(TB) cells by NCI standard protocol based method; format: functional
How it was run: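 Tested in the NCI 60-cell-line screen under its standard protocol. A single-dose prescreen was run at 10⁻⁵ M, then a five-dose assay. GI50 is the molar concentration that inhibits net cell growth by 50%.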

[1] = Growth inhibition of human SF539 cells by NCI standard protocol based method; format: functional; conditions: SF-539; how it was run: as §2
MDA-MB-435 = experiment: Growth inhibition of human MDA-MB-435 cells by NCI standard protocol based method; format: functional; how it was run: as §2
K562 [2] = experiment: Growth inhibition of human K562 cells by NCI standard protocol based method; format: functional; how it was run: as §2
NCI-H322M = experiment: Growth inhibition of human NCI-H322M cells by NCI standard protocol based method; format: functional; how it was run: as §2
[3] = Growth inhibition of human HCC2998 cells by NCI standard protocol based method; format: functional; conditions: HCC 2998; how it was run: as §2
M14 = experiment: Growth inhibition of human M14 cells by NCI standard protocol based method; format: functional; how it was run: as §2
SK-MEL-28 = experiment: Growth inhibition of human SK-MEL-28 cells by NCI standard protocol based method; format: functional; how it was run: as §2
K562 [4] = experiment: Selectivity index, ratio of IC50 for human HuDe cells to IC50 human K562 cells
How it was run: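 Index taken as the ratio of HuDe to K562 IC₅₀. For K562: about 2 × 10⁵ cells/mL, compounds added at graded concentrations, viable count by trypan blue exclusion with a hemocytometer after 24 h. For HuDe primary epidermal cells: 2 × 10⁴ cells/mL, drugs or 0.1% DMSO added 24 h after seeding, MTT read at 570 nm (690 nm blank) after 72 h.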

ACHN = experiment: Growth inhibition of human ACHN cells by NCI standard protocol based method; format: functional; how it was run: as §2
NCI-H226 = experiment: Growth inhibition of human NCI-H226 cells by NCI standard protocol based method; format: functional; how it was run: as §2
UACC-257 = experiment: Growth inhibition of human UACC257 cells by NCI standard protocol based method; format: functional; how it was run: as §1
[5] = Growth inhibition of human HOP92 cells by NCI standard protocol based method; format: functional; conditions: HOP-92; how it was run: as §2
SK-OV-3 = experiment: Growth inhibition of human SKOV3 cells by NCI standard protocol based method; format: functional; how it was run: as §1
SN12C = experiment: Growth inhibition of human SN12C cells by NCI standard protocol based method; format: functional; how it was run: as §1
OVCAR-5 = experiment: Growth inhibition of human OVCAR5 cells by NCI standard protocol based method; format: functional; how it was run: as §2
K562 [6] = experiment: Growth inhibition of human K562 cells at 10 uM incubated for 24 hrs by trypan blue dye exclusion assay; format: functional; conditions: K562, 24 h, read-out: GI
How it was run: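 K562 cells in medium with 5% FBS at 37 °C, 5% CO₂. About 2 × 10⁵ cells/mL cultured 24 h, then compound added at 10 μM. After 24 h exposure, cells counted by hemocytometer and viability scored by trypan blue exclusion, reported as percent growth inhibition.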

NCI/ADR-RES = experiment: Growth inhibition of human NCI/ADR-RES cells by NCI standard protocol based method; format: functional; how it was run: as §2
HCT-116 = experiment: Growth inhibition of human HCT116 cells by NCI standard protocol based method; format: functional; how it was run: as §2
CAKI-1 = experiment: Growth inhibition of human CAKI-1 cells by NCI standard protocol based method; format: functional; how it was run: as §2
T47D = experiment: Growth inhibition of human T47D cells by NCI standard protocol based method; format: functional; how it was run: as §1
Tubulin (Homo sapiens) = Tubulin (Homo sapiens) (UniProt P68371+Q9H4B7+P0DPH7+P68366+Q13509+Q71U36+P04350+Q3ZCM7+P07437+P68363+Q9BQE3+Q6PEY2+Q13885+Q9BVA1+Q9BUF5); experiment: Inhibition of colchicine binding to tubulin (unknown origin); format: protein-complex assay
DU-145 = experiment: Growth inhibition of human DU145 cells by NCI standard protocol based method; format: functional; how it was run: as §2
SK-MEL-5 = experiment: Growth inhibition of human SK-MEL-5 cells by NCI standard protocol based method; format: functional; how it was run: as §2
[7] = Growth inhibition of human NCI60 cells assessed as cell growth level at 10 uM by NCI standard protocol based method; format: functional; set-up: scale not given: the % may be the effect or the level left
How it was run: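 NCI 60-cell-line screen (leukemia, lung, colon, melanoma, renal, ovarian, brain, breast, prostate) run to the NCI standard protocol. Single high dose of 10⁻⁵ M, read as growth percent. Mean graph midpoint is the arithmetic mean over all lines tested.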

[8] = Growth inhibition of human NCI60 cells by NCI standard protocol based method; format: functional; conditions: for TGI: read-out: pTGI (converted); how it was run: as §2
KM12 = experiment: Growth inhibition of human KM12 cells by NCI standard protocol based method; format: functional; how it was run: as §2
IGROV-1 = experiment: Growth inhibition of human IGROV1 cells by NCI standard protocol based method; format: functional; how it was run: as §2
OVCAR-3 = experiment: Growth inhibition of human OVCAR3 cells by NCI standard protocol based method; format: functional; how it was run: as §2
HOP-62 = experiment: Growth inhibition of human HOP62 cells by NCI standard protocol based method; format: functional; how it was run: as §2
[9] = Growth inhibition of human RXF393 cells by NCI standard protocol based method; format: functional; conditions: RXF 393; how it was run: as §2
K562 [10] = experiment: Growth inhibition of human K562 cells incubated for 24 hrs by trypan blue dye exclusion assay; format: functional, cell-based; conditions: K562, 24 h
How it was run: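 K562 cells, about 2 × 10⁵ cells/mL, precultured 24 h, then exposed 24 h to a range of compound concentrations. Viable cells counted by hemocytometer with trypan blue exclusion to derive IC₅₀.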

UO-31 = experiment: Growth inhibition of human UO31 cells by NCI standard protocol based method; format: functional; how it was run: as §1
[11] = Growth inhibition of human MOLT4 cells by NCI standard protocol based method; format: functional; conditions: MOLT-4; how it was run: as §2
[12] = Growth inhibition of human RPMI8226 cells by NCI standard protocol based method; format: functional; conditions: RPMI-8226; how it was run: as §2
[13] = Cytotoxicity against human HuDe cells incubated for 72 hrs by MTT assay; format: cell-based
How it was run: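 HuDe primary culture from human epidermis, seeded at 2 × 10⁴ cells/mL. Test drugs at different concentrations, or 0.1% DMSO, added 24 h after seeding, with 72 h exposure. MTT (5 mg/mL in PBS) then applied for 3 h at 37 °C. Formazan solubilized with isopropanol/triton X-100/HCl and read at 570 nm with 690 nm blank.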

Structure (SMILES): NC(=O)c1cc(I)ccc1NC(=O)COc1ccccc1
- GI50 (TK-10): 8110 nM
- GI50 (U-251): 396 nM
- GI50 (HCT-15): 253 nM
- GI50 (HL-60(TB)): 339 nM
- GI50 [1]: 249 nM
- GI50 (MDA-MB-435): 101 nM
- GI50 (K562 [2]): 161 nM
- GI50 (NCI-H322M): 705 nM
- GI50 [3]: 2950 nM
- GI50 (M14): 389 nM
- GI50 (SK-MEL-28): 1790 nM
- Ratio IC50 (K562 [4]): 1987.5
- GI50 (ACHN): 1320 nM
- GI50 (NCI-H226): 4940 nM
- GI50 (UACC-257): 41700 nM
- GI50 [5]: 1500 nM
- GI50 (SK-OV-3): 3170 nM
- GI50 (SN12C): 945 nM
- GI50 (OVCAR-5): 1680 nM
- inhibition of growth at 10 µM (K562 [6]): 73%
- GI50 (NCI/ADR-RES): 344 nM
- GI50 (HCT-116): 517 nM
- GI50 (CAKI-1): 519 nM
- GI50 (T47D): 556 nM
- inhibition (Tubulin (Homo sapiens)): inactive
- GI50 (DU-145): 444 nM
- GI50 (SK-MEL-5): 533 nM
- Activity [7]: 24.31%
- GI50 [8]: 692 nM
- LC50 [8]: 89100 nM
- TGI [8]: 35500 nM
- GI50 (KM12): 308 nM
- GI50 (IGROV-1): 1370 nM
- GI50 (OVCAR-3): 321 nM
- GI50 (HOP-62): 824 nM
- GI50 [9]: 413 nM
- IC50 (K562 [10]): 160 nM
- GI50 (UO-31): 2870 nM
- GI50 [11]: 1100 nM
- GI50 [12]: 553 nM
- IC50 [13]: 318000 nM

Structure (SMILES): NC(=O)c1cc(Cl)ccc1NC(=O)COc1ccccc1
- GI50 (TK-10): 63800 nM
- GI50 (U-251): 2340 nM
- GI50 (HCT-15): 1570 nM
- GI50 (HL-60(TB)): 3290 nM
- GI50 [1]: 1800 nM
- GI50 (MDA-MB-435): 356 nM
- GI50 (K562 [2]): 854 nM
- GI50 (NCI-H322M): 7090 nM
- GI50 [3]: 12100 nM
- GI50 (M14): 2210 nM
- GI50 (SK-MEL-28): 6250 nM
- Ratio IC50 (K562 [4]): 621.38
- GI50 (ACHN): 10700 nM
- GI50 [5]: 5700 nM
- GI50 (SK-OV-3): 8150 nM
- GI50 (SN12C): 17000 nM
- GI50 (OVCAR-5): 3860 nM
- inhibition of growth at 10 µM (K562 [6]): 87%
- GI50 (NCI/ADR-RES): 1430 nM
- GI50 (HCT-116): 2720 nM
- GI50 (CAKI-1): 4180 nM
- GI50 (T47D): 6870 nM
- inhibition (Tubulin (Homo sapiens)): inactive
- GI50 (DU-145): 6010 nM
- GI50 (SK-MEL-5): 7450 nM
- Activity [7]: 46.4%
- GI50 [8]: 4900 nM
- LC50 [8]: 100000 nM
- TGI [8]: 72400 nM
- GI50 (KM12): 2130 nM
- GI50 (IGROV-1): 5600 nM
- GI50 (OVCAR-3): 2300 nM
- GI50 (HOP-62): 5880 nM
- GI50 [9]: 3930 nM
- IC50 (K562 [10]): 1300 nM
- GI50 (UO-31): 17500 nM
- GI50 [11]: 8140 nM
- GI50 [12]: 4330 nM
- IC50 [13]: 808000 nM
